Key:
[1] = compound: COc1cc(OC)c(C(=O)/C=C/c2ccccc2)c(O)c1CN1CCCCC1; assay: Inhibition of Sprague-Dawley rat brain AChE using acetylthiocholin iodide as substrate at 2.2 uM by Michaelis-Menten equation
How it was run: (§1)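 Kinetic analysis: Km and vmax were determined at several inhibitor concentrations. Ki for the free enzyme came from a linear replot of slope against inhibitor concentration. Ki′ for the enzyme–substrate complex came from a linear replot of intercept against inhibitor concentration.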

[2] = compound: COc1cc(OC)c(C(=O)/C=C/c2ccccc2)c(O)c1CN1CCCCC1; assay: Inhibition of Sprague-Dawley rat brain AChE using acetylthiocholin iodide as substrate at 4.4 uM by Michaelis-Menten equation; how it was run: as §1

B1: Acetylcholinesterase (Rattus norvegicus), P37136 (protein)
chain: MRPPWYPLHTPSLASPLLFLLLSLLGGGARAEGREDPQLLVRVRGGQLRGIRLKAPGGPVSAFLGIPFAEPPVGSRRFMPPEPKRPWSGILDATTFQNVCYQYVDTLYPGFEGTEMWNPNRELSEDCLYLNVWTPYPRPTSPTPVLIWIYGGGFYSGASSLDVYDGRFLAQVEGTVLVSMNYRVGTFGFLALPGSREAPGNVGLLDQRLALQWVQENIAAFGGDPMSVTLFGESAGAASVGMHILSLPSRSLFHRAVLQSGTPNGPWATVSAGEARRRATLLARLVGCPPGGAGGNDTELISCLRTRPAQDLVDHEWHVLPQESIFRFSFVPVVDGDFLSDTPDALINTGDFQDLQVLVGVVKDEGSYFLVYGVPGFSKDNESLISRAQFLAGVRIGVPQASDLAAEAVVLHYTDWLHPEDPAHLRDAMSAVVGDHNVVCPVAQLAGRLAAQGARVYAYIFEHRASTLTWPLWMGVPHGYEIEFIFGLPLDPSLNYTVEERIFAQRLMQYWTNFARTGDPNDPRDSKSPRWPPYTTAAQQYVSLNLKPLEVRRGLRAQTCAFWNRFLPKLLSATDTLDEAERQWKAEFHRWSSYMVHWKNQFDHYSKQERCSDL
B1 showed a Km [1] of 4.18 mM, a Vmax [1] of 0.0288 deltaA/min and a Km [2] of 4.63 mM. The Vmax [2] was 0.0212 deltaA/min.
